Measurements: ChEMBL document CHEMBL1121887, “A new nontricyclic antidepressant agent. Synthesis and activity of N-[trans-2-(dimethylamino)cyclopentyl]-N-(3,4-dichlorophenyl)propanamide and related compounds” (1981)

Assays:
Type in all cases: functional
Mus musculus [1] = organism: Mus musculus; assay: Antidepressant activity using yohimbine potentiation test in mice
Mus musculus [2] = organism: Mus musculus; assay: Antidepressant activity using apomorphine potentiation test in mice
In short: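 Male CF-1 mice in groups of four got test compound i.p. (50 and 25 mg/kg) in 0.25% aqueous methylcellulose. 1 h later they got apomorphine 10 mg/kg s.c. and were watched 30 min for stereotyped gnawing and licking, each positive. If ≥3 were positive, the test was repeated at 0.3 log lower doses until ≤1 responded. ED50 and 95% CI by Spearman–Karber.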

Mus musculus [3] = organism: Mus musculus; assay: Antidepressant activity using oxotremorine antagonism test in mice

SMILES	ED50 (Mus musculus [1]; Mus musculus, read-out: ED50) [mg/kg]	ED50 (Mus musculus [2]; Mus musculus, read-out: ED50) [mg/kg]	ED50 (Mus musculus [3]; Mus musculus, read-out: ED50) [mg/kg]	ED50 (Mus musculus [1]) [mg/kg]	ED50 (Mus musculus [2]) [mg/kg]	ED50 (Mus musculus [3]) [mg/kg]
C=CC(=O)N(c1ccc(Cl)c(Cl)c1)C1CCCC1N(C)C (stereo not drawn)	2	5	5	–	–	–
CN(C)C1CCCC1N(C(=O)C1CCC1)c1ccc(Cl)c(Cl)c1 (stereo not drawn)	0.8	> 50	0.6	–	–	–
CCC(=O)N(c1ccc(Cl)c(Cl)c1)C1CCCCCC1N(C)C (stereo not drawn)	2	20	6	–	–	–
CC(C)C(=O)N(c1ccc(Cl)c(Cl)c1)C1CCCC1N(C)C (stereo not drawn)	2	5	4	–	–	–
CCC(=O)N(c1ccc(Cl)c(Cl)c1)C1CCCCCCC1N(C)C (stereo not drawn)	20	6	10	–	–	–
CCC(=O)N(c1ccc(C#N)cc1)C1CCCC1N(C)C (stereo not drawn)	10	> 50	40	–	–	–
CCC(=O)N(c1ccc([N+](=O)[O-])cc1)C1CCCC1N(C)C (stereo not drawn)	20	20	6	–	–	–
CN(C)C1CCCC1N(C(=O)C1CCCCC1)c1ccc(Cl)c(Cl)c1 (stereo not drawn)	1	> 50	2	–	–	–
CCC(=O)N(c1ccc(Cl)c(Cl)c1)C1CCCCC1N(C)C (stereo not drawn)	30	20	20	–	–	–
CCNC1CCCC1N(C(=O)CC)c1ccc(Cl)c(Cl)c1 (stereo not drawn)	0.2	–	2	–	–	–
CCC(=O)N(c1ccc(F)cc1)C1CCCC1N(C)C (stereo not drawn)	5	> 50	0.08	–	–	–
CCC(=O)N(c1ccc(C(C)=O)cc1)C1CCCC1N(C)C (stereo not drawn)	> 50	> 50	40	–	–	–
CCC(=O)N(c1cccc(OC)c1)C1CCCC1N(C)C (stereo not drawn)	0.8	4	4	–	–	–
CCC(=O)N(c1cccc(C(F)(F)F)c1)C1CCCC1N(C)C (stereo not drawn)	0.3	0.9	0.2	–	–	–
CN(C)C1CCCC1N(C(=O)C1CC1)c1ccc(Cl)c(Cl)c1 (stereo not drawn)	0.2	0.4	0.3	–	–	–
CCC(=O)N(c1cccc(Cl)c1)C1CCCC1N(C)C (stereo not drawn)	0.4	20	0.2	–	–	–
CCC(=O)N(c1ccc(Cl)c(Cl)c1)C1CCCC1N(C)CCc1ccccc1 (stereo not drawn)	0.1	5	0.4	–	–	–
CN(C)C1CCCC1N(C(=O)c1ccco1)c1ccc(Cl)c(Cl)c1 (stereo not drawn)	9	> 50	> 50	–	–	–
CCC(=O)N(c1ccc(C(F)(F)F)cc1)C1CCCC1N(C)C (stereo not drawn)	10	10	25	–	–	–
CCC(=O)N(c1ccc(Br)c(Br)c1)C1CCCC1N(C)C (stereo not drawn)	0.1	0.5	0.2	–	–	–
CCCN(CCC)C1CCCC1N(C(=O)CC)c1ccc(Cl)c(Cl)c1 (stereo not drawn)	2	> 50	0.1	–	–	–
C=CCNC1CCCC1N(C(=O)CC)c1ccc(Cl)c(Cl)c1 (stereo not drawn)	0.2	–	3	–	–	–
CC(=O)N(c1ccc(Cl)c(Cl)c1)C1CCCC1N(C)C (stereo not drawn)	9	20	10	–	–	–

SMILES	ED50 (Mus musculus [1]; Mus musculus, read-out: ED50) [mg/kg]	ED50 (Mus musculus [2]; Mus musculus, read-out: ED50) [mg/kg]	ED50 (Mus musculus [3]; Mus musculus, read-out: ED50) [mg/kg]	ED50 (Mus musculus [1]) [mg/kg]	ED50 (Mus musculus [2]) [mg/kg]	ED50 (Mus musculus [3]) [mg/kg]
CCC(=O)N(c1ccc(C(=O)OC)cc1)C1CCCC1N(C)C (stereo not drawn)	> 50	> 50	> 50	–	–	–
CCCC(=O)N(c1ccccc1)C1CCCC1N(C)C (stereo not drawn)	6	40	10	–	–	–
CC(=O)N(c1ccccc1)C1CCCC1N(C)C (stereo not drawn)	7	40	9	–	–	–
CCC(=O)N(c1ccc(Cl)cc1)C1CCCC1N(C)C (stereo not drawn)	3	> 50	0.2	–	–	–
CCC(=O)N(c1ccccc1C)C1CCCC1N(C)C (stereo not drawn)	7	> 50	5	–	–	–
CCC(=O)N(c1c(F)c(F)c(F)c(F)c1F)C1CCCC1N(C)C (stereo not drawn)	> 50	> 50	> 50	–	–	–
CCC(=O)N(c1ccccc1Cl)C1CCCC1N(C)C (stereo not drawn)	6	> 50	2	–	–	–
CCC(=O)N(c1ccc(Cl)c(Cl)c1)C1CCCC1N(C)CCN(C)C (stereo not drawn)	0.8	20	5	–	–	–
CCC(=O)N(c1ccc(Cl)c(Cl)c1)C1CCCC1N(C)CCCN(C)C (stereo not drawn)	4	30	10	–	–	–
CCC(=O)N(c1cc(Cl)c(Cl)c(Cl)c1)C1CCCC1N(C)C (stereo not drawn)	4	40	40	–	–	–
CCC(=O)N(c1cc(Cl)cc(Cl)c1)C1CCCC1N(C)C (stereo not drawn)	0.9	30	5	–	–	–
CCC(=O)N(c1ccc(C)c(Cl)c1)C1CCCC1N(C)C (stereo not drawn)	1	2	0.6	–	–	–
CCC(=O)N(c1ccc(OC)cc1)C1CCCCC1N(C)C (stereo not drawn)	> 50	> 50	> 50	–	–	–
CN(C)C1CCCC1N(C=O)c1ccccc1 (stereo not drawn)	40	–	> 50	–	–	–
CCC(=O)N(c1cccc(Br)c1)C1CCCC1N(C)C (stereo not drawn)	0.1	2	0.1	–	–	–
CCC(=O)N(c1ccc(Cl)c(C)c1)C1CCCC1N(C)C (stereo not drawn)	2	10	2	–	–	–
CCC(=O)N(c1ccc(Cl)cc1)C1CCCCC1N(C)C (stereo not drawn)	35	14	17	–	–	–
CCC(=O)N(c1ccc(Br)cc1)C1CCCC1N(C)C (stereo not drawn)	2	> 50	3	–	–	–
CN(C)C1CCCC1N(C=O)c1ccc(Cl)c(Cl)c1 (stereo not drawn)	9	> 50	40	–	–	–
CCC(=O)N(c1ccc(OC)c(OC)c1)C1CCCC1N(C)C (stereo not drawn)	9	10	10	–	–	–
CCC(=O)N(c1ccccc1)C1CCCCC1N(C)C (stereo not drawn)	> 50	> 50	> 50	–	–	–
CCC(=O)N(c1ccc(Cl)c(Cl)c1)C1CCCC1N(CC)CC (stereo not drawn)	0.1	0.3	0.03	–	–	–
CCC(=O)N(c1ccc(Cl)c(Cl)c1)C1CCCC1O (stereo not drawn)	0.4	20	9	–	–	–

SMILES	ED50 (Mus musculus [1]; Mus musculus, read-out: ED50) [mg/kg]	ED50 (Mus musculus [2]; Mus musculus, read-out: ED50) [mg/kg]	ED50 (Mus musculus [3]; Mus musculus, read-out: ED50) [mg/kg]	ED50 (Mus musculus [1]) [mg/kg]	ED50 (Mus musculus [2]) [mg/kg]	ED50 (Mus musculus [3]) [mg/kg]
CCC(=O)N(c1ccc(C)cc1)C1CCCCC1N(C)C (stereo not drawn)	> 50	> 50	> 50	–	–	–
CN(C)C1CCCC1N(C(=O)c1cccs1)c1ccc(Cl)c(Cl)c1 (stereo not drawn)	20	> 50	10	–	–	–
CCC(=O)N(c1ccc(Cl)c(Cl)c1)C1CCCC1N (stereo not drawn)	0.02	–	0.8	–	–	–
CCC(=O)N(c1cccc(F)c1)C1CCCC1N(C)C (stereo not drawn)	0.4	5	0.6	–	–	–
CCC(=O)N(c1ccc(Cl)c(Cl)c1)C1CCCC1N(C)Cc1ccccc1 (stereo not drawn)	0.2	> 50	40	–	–	–
CCC(=O)N(c1ccc(Cl)c(Cl)c1)C1CCCC1NC (stereo not drawn)	0.4	–	0.3	–	–	–
CCC(=O)N(c1ccc(F)c(Cl)c1)C1CCCC1N(C)C (stereo not drawn)	0.2	0.7	2	–	–	–
CCC(=O)N(c1ccc(Cl)c(Cl)c1)C1CCCC1N1CCCC1 (stereo not drawn)	0.6	3	2	–	–	–
C=CCN(C)C1CCCC1N(C(=O)CC)c1ccc(Cl)c(Cl)c1 (stereo not drawn)	0.2	6	0.2	–	–	–
CCCC(=O)N(c1ccc(Cl)c(Cl)c1)C1CCCC1N(C)C (stereo not drawn)	2	0.9	7	–	–	–
CCC(=O)N(c1cccc(C)c1)C1CCCCC1N(C)C (stereo not drawn)	> 50	> 50	15	–	–	–
CCC(=O)N(c1ccccc1)C1CCCC1N(C)C (cis isomer)	–	–	–	10	>50	>50
CCC(=O)N(c1ccc(Cl)c(Cl)c1)C1CCCC1N(C)C (cis isomer) [ECLANAMINE]	–	–	–	0.9	>50	2
CCC(=O)N(c1ccc(Cl)c(Cl)c1)C1CCCC1N(C)C (stereo in doubt; 6) [ECLANAMINE]	–	–	–	0.4	10	0.2
CCC(=O)N(c1ccccc1)C1CCCC1N(C)C (stereo in doubt; 16)	–	–	–	3	0.8	2
CCC(=O)N(c1ccc(OC)cc1)C1CCCC1N(C)C (stereo in doubt; 20)	–	–	–	30	–	20
CCC(=O)N(c1cccc(C)c1)C1CCCC1N(C)C (stereo in doubt; 22)	3	25	1	–	–	–
CCC(=O)N(c1ccc(C)cc1)C1CCCC1N(C)C (stereo in doubt; 24)	–	–	–	30	10	10
CCC(=O)N(c1cccc(C)c1)C1CCCC1N(C)C (stereo in doubt; 44)	–	–	–	3	25	1
CCC(=O)N(c1ccc(C)cc1)C1CCCC1N(C)C (stereo in doubt; 45)	30	10	10	–	–	–
CCC(=O)N(c1ccc(OC)cc1)C1CCCC1N(C)C (stereo in doubt; 47)	30	> 50	20	–	–	–
CN(C)CCCN1c2ccccc2CCc2ccccc21.Cl [IMIPRAMINE HYDROCHLORIDE]	4	1	1	–	–	–
